What was measured:
[1] = tested on: ERK phosphorylation; details: peripheral blood mononuclear cells and tumor biopsies; cited from earlier work
[2] = Selumetinib plasma pharmacokinetics; type: in vivo, human; details: for Log (Cmax (ng/mL) – dose normalized) / Log(AUC 0-∞ (ng/mL × hr) – dose normalized): mean ± SD; for half-life: T ½
In short: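 Patients with refractory solid tumours or KRAS-mutant CRC took oral MEK inhibitor capsules fasting, with the morning dose ≥1 h before the anti-EGFR antibody (400 mg/m2 IV load, then 250 mg/m2 weekly; 28-day cycles). EDTA plasma was drawn at baseline and 0.5–12 h post-dose on C1D1, and assayed by validated LC-MS/MS (LOD 3.91 ng/ml). Analysis was noncompartmental. Dose levels 1–2 were pooled.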

[3] = type: in vivo, human; details: PO BID, with cetuximab 250 mg/m^2 weekly following a 400 mg/m^2 load
[4] = solid formulation, orally twice daily; cited from earlier work
[5] = day 1 of cycle 1, dose level 1 (selumetinib 50mg), N=6, mean ± SD
[6] = day 1 of cycle 1, dose level 1 and 2 combined (N=10)
[7] = day 1 of cycle 1, dose level 2 (selumetinib 50mg), N=4, mean ± SD
[8] = day 1 of cycle 1, dose level 3 incl. expansion cohort (N=22)
[9] = human, plasma, oral, 50 mg, day 1 of cycle 1, dose level 1 (selumetinib 50mg), N=6, mean ± SD
[10] = human, plasma, oral, 50 mg, day 1 of cycle 1, dose level 2 (selumetinib 50mg), N=4, mean ± SD

Cn1cnc2c(F)c(Nc3ccc(Br)cc3Cl)c(C(=O)NOCCO)cc21 [selumetinib]
ERK phosphorylation following selumetinib treatment [1]: Inhibition of ERK phosphorylation was observed | Cl/F [2, 5]: 23.9 ± 5.48 L/h | V/F [2, 5]: 76.9 ± 18.1 L | Log (Cmax (ng/mL) – dose normalized) [2, 6]: 3.19 ± 0.23 | Log(AUC 0-∞ (ng/mL × hr) – dose normalized) [2, 6]: 4.23 ± 0.17 | Cmax ([2]; day 1 of cycle 1, dose level 2 (selumetinib 50mg), N=4, geometric mean (CV)): 1143 (CV 0.28) ng/mL | Cl/F [2, 7]: 21.0 ± 2.53 L/h | V/F [2, 7]: 70.4 ± 19.7 L | Log (Cmax (ng/mL) – dose normalized) [2, 8]: 3.00 ± 0.43 | Log(AUC 0-∞ (ng/mL × hr) – dose normalized) [2, 8]: 4.24 ± 0.54 | AUC ([2]; human, plasma, oral): 3210 to 5200 ng·h/mL | AUC(0-inf) ([2]; human, plasma, oral, 50 mg, day 1 of cycle 1, dose level 1 (selumetinib 50mg), N=6, geometric mean (CV)): 3210 ng·h/mL | AUC(0-inf) ([2]; human, plasma, oral, 50 mg, day 1 of cycle 1, dose level 1 and 2 combined (50mg dose, N=10), geometric mean (CV)): 3450 ng·h/mL | AUC(0-inf) ([2]; human, plasma, oral, 50 mg, day 1 of cycle 1, dose level 2 (selumetinib 50mg), N=4, geometric mean (CV)): 3610 ng·h/mL | Cmax ([2]; human, plasma, oral, 50 mg, Cmax, day 1 of cycle 1, dose level 1 (selumetinib 50mg), N=6, geometric mean (CV)): 1320 ng/mL | half-life [2, 9]: 2.28 ± 0.55 h | half-life [2, 10]: 2.31 ± 0.55 h | Tmax [2, 9]: 1.13 ± 0.25 h | Tmax [2, 10]: 1.92 ± 1.28 h | maximum tolerated dose of the combination, selumetinib part [3]: 75 mg | maximum tolerated dose (MTD) of selumetinib, single agent [4]: 75 mg
